Results reported in ChEMBL document CHEMBL4808215, “Discovery of Selective Small-Molecule Inhibitors for the ENL YEATS Domain” (J Med Chem, 2021).
One block for each molecule: values may come before it. Activity calls are given as the source filed them. The rule behind the calls is not given here.

Key:
[1] = molecular target: T1, Protein ENL (Homo sapiens, UniProt Q03111); assay: Inhibition of human His-ENL YEATS domain and biotinylated H3K9ac peptide interaction by AlphaScreen assay
T1 sequence (Q03111 whole entry): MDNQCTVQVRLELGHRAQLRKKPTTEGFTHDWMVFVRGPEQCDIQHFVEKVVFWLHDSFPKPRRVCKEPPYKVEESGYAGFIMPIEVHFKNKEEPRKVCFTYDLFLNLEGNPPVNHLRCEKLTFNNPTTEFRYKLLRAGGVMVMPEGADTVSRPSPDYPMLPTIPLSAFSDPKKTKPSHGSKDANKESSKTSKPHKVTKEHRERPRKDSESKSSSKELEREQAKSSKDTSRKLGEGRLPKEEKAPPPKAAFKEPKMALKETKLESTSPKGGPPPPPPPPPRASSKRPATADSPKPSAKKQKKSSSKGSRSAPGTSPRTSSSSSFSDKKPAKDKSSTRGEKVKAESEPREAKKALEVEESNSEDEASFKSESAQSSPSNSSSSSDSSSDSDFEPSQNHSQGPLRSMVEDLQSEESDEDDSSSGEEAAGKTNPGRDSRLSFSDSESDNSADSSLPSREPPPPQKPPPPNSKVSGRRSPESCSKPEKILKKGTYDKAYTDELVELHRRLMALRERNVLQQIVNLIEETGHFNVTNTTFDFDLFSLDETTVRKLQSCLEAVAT

[2] = molecular target: T2, YEATS domain-containing protein 4 (Homo sapiens, UniProt O95619); assay: Inhibition of human His-GAS41 YEATS domain and biotinylated H3K27ac peptide interaction at 20 uM by AlphaScreen assay
T2 sequence (O95619 whole entry, the tested form may be a part): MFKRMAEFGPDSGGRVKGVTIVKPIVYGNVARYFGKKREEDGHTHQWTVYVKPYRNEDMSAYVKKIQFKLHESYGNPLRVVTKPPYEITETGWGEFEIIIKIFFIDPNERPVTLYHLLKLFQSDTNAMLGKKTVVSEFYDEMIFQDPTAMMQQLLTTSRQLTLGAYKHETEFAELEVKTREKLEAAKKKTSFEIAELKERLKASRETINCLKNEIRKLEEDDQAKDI

[3] = molecular target: T3, Protein AF-9 (Homo sapiens) (UniProt P42568); assay: Inhibition of human His-AF9 YEATS domain and biotinylated H3K9ac peptide interaction at 20 uM by AlphaScreen assay
T3 sequence (whole entry): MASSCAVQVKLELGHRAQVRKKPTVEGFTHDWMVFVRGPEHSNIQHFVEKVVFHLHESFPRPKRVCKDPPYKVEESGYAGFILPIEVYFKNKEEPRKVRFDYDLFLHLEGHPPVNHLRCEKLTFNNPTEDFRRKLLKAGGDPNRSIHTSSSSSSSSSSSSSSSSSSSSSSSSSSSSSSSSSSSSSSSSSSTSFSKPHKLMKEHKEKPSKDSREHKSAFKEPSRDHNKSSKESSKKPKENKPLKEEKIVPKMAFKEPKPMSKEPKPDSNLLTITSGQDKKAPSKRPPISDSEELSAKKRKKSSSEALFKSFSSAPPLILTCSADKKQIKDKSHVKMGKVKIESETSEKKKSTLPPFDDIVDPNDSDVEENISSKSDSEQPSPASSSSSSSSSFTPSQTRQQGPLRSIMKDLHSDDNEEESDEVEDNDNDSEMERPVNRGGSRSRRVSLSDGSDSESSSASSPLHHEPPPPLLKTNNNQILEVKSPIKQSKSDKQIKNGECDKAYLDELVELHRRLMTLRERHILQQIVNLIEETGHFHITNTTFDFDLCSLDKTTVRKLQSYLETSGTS

[4] = species: Homo sapiens; assay: Selectivity ratio of IC50 for human His-AF9 YEATS domain to IC50 for human His-ENL YEATS domain
[5] = molecular target: T4, Protein AF-9 (Homo sapiens, UniProt P42568); assay: Inhibition of human His-AF9 YEATS domain and biotinylated H3K9ac peptide interaction by AlphaScreen assay
T4 sequence (P42568 whole entry): T3 sequence (whole entry)

[6] = molecular target: T5, YEATS domain-containing protein 2 (Homo sapiens) (UniProt Q9ULM3); assay: Inhibition of human His-YEATS2 YEATS domain and biotinylated […] peptide interaction at 20 uM by AlphaScreen assay
T5 sequence (whole entry): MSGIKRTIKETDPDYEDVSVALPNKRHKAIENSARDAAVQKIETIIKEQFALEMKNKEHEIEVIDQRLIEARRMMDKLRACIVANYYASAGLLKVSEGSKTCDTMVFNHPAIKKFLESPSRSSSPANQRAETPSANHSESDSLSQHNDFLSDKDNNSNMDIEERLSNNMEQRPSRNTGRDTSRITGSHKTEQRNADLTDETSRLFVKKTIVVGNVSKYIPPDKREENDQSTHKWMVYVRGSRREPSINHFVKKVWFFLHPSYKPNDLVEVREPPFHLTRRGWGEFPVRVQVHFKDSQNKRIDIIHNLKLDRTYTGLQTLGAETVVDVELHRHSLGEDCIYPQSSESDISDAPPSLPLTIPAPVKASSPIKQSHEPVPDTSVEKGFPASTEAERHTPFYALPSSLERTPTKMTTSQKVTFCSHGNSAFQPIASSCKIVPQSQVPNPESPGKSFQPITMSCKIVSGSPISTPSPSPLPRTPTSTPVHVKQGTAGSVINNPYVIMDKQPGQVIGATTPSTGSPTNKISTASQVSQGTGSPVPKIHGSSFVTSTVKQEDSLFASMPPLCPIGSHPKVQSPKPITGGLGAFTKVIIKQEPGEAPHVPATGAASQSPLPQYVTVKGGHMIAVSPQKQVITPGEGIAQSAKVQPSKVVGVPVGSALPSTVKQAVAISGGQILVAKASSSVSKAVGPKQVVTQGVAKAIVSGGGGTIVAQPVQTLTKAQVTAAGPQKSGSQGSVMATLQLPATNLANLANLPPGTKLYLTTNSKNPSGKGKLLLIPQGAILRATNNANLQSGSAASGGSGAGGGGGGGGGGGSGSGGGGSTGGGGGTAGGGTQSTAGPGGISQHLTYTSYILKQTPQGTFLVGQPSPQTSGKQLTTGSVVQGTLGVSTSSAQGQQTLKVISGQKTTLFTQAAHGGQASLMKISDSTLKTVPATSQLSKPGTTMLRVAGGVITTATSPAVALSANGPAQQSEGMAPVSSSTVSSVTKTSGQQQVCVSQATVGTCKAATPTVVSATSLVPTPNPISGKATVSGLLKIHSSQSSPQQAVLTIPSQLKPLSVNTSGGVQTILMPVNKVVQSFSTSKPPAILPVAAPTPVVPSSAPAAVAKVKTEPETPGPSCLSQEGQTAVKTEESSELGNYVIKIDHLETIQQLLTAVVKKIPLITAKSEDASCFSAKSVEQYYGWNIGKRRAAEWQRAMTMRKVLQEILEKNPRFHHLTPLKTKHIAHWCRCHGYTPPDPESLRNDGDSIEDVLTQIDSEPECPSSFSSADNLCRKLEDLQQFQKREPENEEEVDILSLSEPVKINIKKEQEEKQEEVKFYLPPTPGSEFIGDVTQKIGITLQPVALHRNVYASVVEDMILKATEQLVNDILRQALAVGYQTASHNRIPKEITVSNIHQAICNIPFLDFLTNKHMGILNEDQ

[7] = molecular target: T6, Protein ENL (Homo sapiens) (UniProt Q03111); assay: Inhibition of human His-ENL YEATS domain and biotinylated H3K9ac peptide interaction at 5 uM by AlphaScreen assay
T6 sequence (whole entry): T1 sequence (Q03111 whole entry)

[8] = molecular target: T2, YEATS domain-containing protein 4; assay: Inhibition of human His-GAS41 YEATS domain and biotinylated H3K27ac peptide interaction by AlphaScreen assay
Procedure, shortened: (§1)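 His-tagged YEATS domains were expressed in E. coli Rosetta-2 (DE3) pLysS and purified on Ni-NTA. Partners were biotinylated peptide on streptavidin donor and Ni2+-chelate acceptor beads: AF9 30 nM with H3K9ac, GAS41 100 nM with H3K27ac, YEATS2 100 nM with H3K27cr. Peptides at 30 nM, buffer 50 mM HEPES pH 7.4, 100 mM NaCl, 0.1% BSA, 0.05% CHAPS. Thirteen-point 3-fold series from 54 μM to 0.1 nM, 4–6 replicates, signal normalised to no-compound control, four-parameter fit.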

[9] = molecular target: T7, YEATS domain-containing protein 2 (Homo sapiens, UniProt Q9ULM3); assay: Inhibition of human His-YEATS2 YEATS domain and biotinylated […] peptide interaction by AlphaScreen assay; procedure, shortened: as §1
T7 sequence (Q9ULM3 whole entry): T5 sequence (whole entry)

[10] = molecular target: YEATS domain-containing protein 4 (GAS41) (Homo sapiens) (UniProt O95619); assay: Stabilization of GAS41 in human MV4-11 cells assessed as inhibition of high temperature-induced GAS41 protein degradation at 20 uM incubated for 5 hrs by cellular thermal shift assay
Sequence of YEATS domain-containing protein 4 (GAS41) (Homo sapiens) (O95619 whole entry, looked up, the tested form may be a part): as the sequence (O95619 whole entry, the tested form may be a part) above

[11] = test system: MV4-11; assay: Growth inhibition of human MV4-11 cells at 2.5 to 50 uM incubated for 3 days by CellTiter-Glo luminescent cell viability assay relative to control; type: functional, cell-based; details: dose 2.5-50 µM, time 3.0 day
Procedure, shortened: (§2)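 MOLM13 and MV4;11 were grown in RPMI-1640 + 10% FBS, U2OS in DMEM + 10% FBS. Treatment with DMSO or compound for 3 days. Viability read by CellTiter-Glo luminescence and expressed as % of DMSO-treated cells. Mean ± SEM, n = 3.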

[12] = molecular target: T3, Protein AF-9 (Homo sapiens); assay: Stabilization of AF9 in human HeLa cells assessed as inhibition of high temperature-induced AF9 protein degradation at 20 uM incubated for 5 hrs by cellular thermal shift assay; type: cell-based
Procedure, shortened: (§3)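 Cells (MOLM13, MV4;11 or HeLa) were treated with 20 μM compound or DMSO for 5 h, washed with PBS and resuspended in PBS with protease inhibitors, about 3 million cells per aliquot. Aliquots were heated 3 min at the indicated temperatures, then held 2 min at room temperature. Lysis was by NP40/glycerol/DTT buffer and three freeze-thaw cycles, followed by a 13,000 rpm spin at 4 °C. Soluble ENL, GAS41 or AF9 in supernatants was measured by western blot with β-actin loading control.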

[13] = test system: MOLM-13; assay: Growth inhibition of human MOLM13 cells incubated for 6 days in presence of JQ1 by CellTiter-Glo luminescent cell viability assay; details: MOLM-13, 144 h
[14] = molecular target: T6, Protein ENL (Homo sapiens); assay: Stabilization of ENL in human HeLa cells assessed as inhibition of high temperature-induced ENL protein degradation at 20 uM incubated for 5 hrs by cellular thermal shift assay; type: cell-based; procedure, shortened: as §3
[15] = test system: U2OS; assay: Growth inhibition of ENL-independent human U2OS cells at 50 uM incubated for 3 days by CellTiter-Glo luminescent cell viability assay relative to control; type: functional, cell-based; details: time 3.0 day; procedure, shortened: as §2
[16] = molecular target: YEATS domain-containing protein 4 (GAS41) (Homo sapiens) (UniProt O95619); assay: Stabilization of GAS41 in human MOLM13 cells assessed as inhibition of high temperature-induced GAS41 protein degradation at 20 uM incubated for 5 hrs by cellular thermal shift assay; details: MOLM-13
[17] = test system: MOLM-13; assay: Growth inhibition of human MOLM13 cells at 10 uM incubated for 3 days by CellTiter-Glo luminescent cell viability assay relative to control; type: functional; details: MOLM-13, 72 h, time 3 day, read-out: GI; procedure, shortened: as §2
[18] = molecular target: T6, Protein ENL (Homo sapiens); assay: Stabilization of ENL in human MV4-11 cells assessed as inhibition of high temperature-induced ENL protein degradation at 20 uM incubated for 5 hrs by cellular thermal shift assay; type: cell-based; procedure, shortened: as §3
[19] = test system: MOLM-13; assay: Growth inhibition of human MOLM13 cells at 5 uM incubated for 3 days by CellTiter-Glo luminescent cell viability assay relative to control; type: functional; details: MOLM-13, 72 h, time 3 day, read-out: GI; procedure, shortened: as §2
[20] = molecular target: T6, Protein ENL (Homo sapiens); assay: Stabilization of ENL in human MOLM13 cells assessed as inhibition of high temperature-induced ENL protein degradation at 20 uM incubated for 5 hrs by cellular thermal shift assay; type: cell-based; details: MOLM-13; procedure, shortened: as §3
[21] = test system: MOLM-13; assay: Growth inhibition of human MOLM-13 cells incubated for 6 days by CellTiter-Glo luminescent cell viability assay; details: MOLM-13, 144 h

SMILES: O=C(NCc1ccc(CN2CCOCC2)cc1)c1ccc2nncn2c1
IC50 [1]: 891 nM

SMILES: O=C(NCc1ccc(CN2CCC2)cc1)c1ccn2cnnc2c1
IC50 [1]: > 5000 nM

SMILES: CC(C)C1CCN1Cc1ccc(CNC(=O)c2ccc3nncn3c2)cc1 (stereo not given)
IC50 [1]: 266 nM

SMILES: CN(C)Cc1ccc(CNC(=O)c2ccc3nncn3c2)cc1
inhibition [2]: Active
inhibition [3]: Active
Activity [10]: inactive
IC50 [5]: 4930 nM
growth inhibition (GI) [11]: Active
Activity [12]: inactive
inhibition [6]: Active
GI50 [13]: 1340 nM
Activity [14]: Active
growth inhibition (GI) [15]: inactive
Activity [16]: inactive
inhibition [7]: Active
inhibition of growth at 10 µM [17]: 80%
IC50 [8]: > 54000 nM
Activity [18]: Active
IC50 [1]: 621 nM
IC50 [9]: > 54000 nM
inhibition of growth at 5 µM [19]: 40%
Activity [20]: Active
GI50 [21]: 3640 nM

SMILES: CC(C)c1cnc(NCc2ccc(CNC(=O)c3ccc4nncn4c3)cc2)nc1
IC50 [1]: > 1000 nM

Continued by falling IC50 [1], values first:

IC50 [1]: 264 nM
SMILES: CC(C)(C)C1CCN1Cc1ccc(CNC(=O)c2ccc3nncn3c2)cc1 (stereo not given)

inhibition [2]: Active
inhibition [3]: Active
Ratio [4]: 4
IC50 [5]: 1850 nM
inhibition [6]: Active
inhibition [7]: Active
IC50 [8]: > 54000 nM
IC50 [1]: 230 nM
IC50 [9]: > 54000 nM
SMILES: CSc1ccc(CNC(=O)c2ccc3nncn3c2)cc1

IC50 [1]: 202 nM
SMILES: O=C(NCc1cccc(CN2CCC2)c1)c1ccc2nncn2c1
